The text below walks through data of ChEMBL document CHEMBL3243962, “Antileukemic activity of derivatives of 1,2-dimethyl-3,4-bis(hydroxymethyl)-5-phenylpyrrole bis(N-methylcarbamate)” (J Med Chem, 1979).

The structures appear in SMILES notation. The source made the active and inactive calls. Where only a bound is given, the exact number is not on record here.

One data set concerns Salmonella typhimurium. In words: Antimicrobial activity against Salmonella typhimurium ATCC 14028 at 1 mg after 24 hrs by disk sensitivity assay. In kind it is functional, organism-based. Particulars: Salmonella enterica subsp. enterica serovar Typhimurium. The method, boiled down:
(§1)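 Bacteria grown 24 h in trypticase soy broth; 1 mL used to seed a lawn on trypticase soy agar. Sterile 6 mm paper disks carrying 1 mg test compound placed on agar, incubated 24 h at 37 °C, then zone of inhibition around each disk measured.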
Take `CNC(=O)OCc1c(COC(=O)NC)c(-c2ccc(C(C)(C)C)cc2)n(C)c1C`: the result was inactive.

As for `CNC(=O)OCc1c(COC(=O)NC)c(-c2ccc([N+](=O)[O-])cc2)n(C)c1C`, the outcome was inactive.

For a further data set, the system named is Serratia marcescens. Briefly: Antimicrobial activity against Serratia marcescens ATCC 8100 at 1 mg after 24 hrs by disk sensitivity assay. In kind it is functional, organism-based.
Settings: not given
The method, boiled down:
as §1
In the case of `CNC(=O)OCc1c(COC(=O)NC)c(-c2ccc(C(C)(C)C)cc2)n(C)c1C`, the outcome was inactive.

Regarding `CNC(=O)OCc1c(COC(=O)NC)c(-c2ccc([N+](=O)[O-])cc2)n(C)c1C`, the result was inactive.

For the next data set, the system named is Staphylococcus epidermidis. In words: Antimicrobial activity against Staphylococcus epidermidis ATCC 12228 at 1 mg after 24 hrs by disk sensitivity assay. Type of data set: functional, organism-based.
Settings: not given
The essentials: as §1
As to `CNC(=O)OCc1c(COC(=O)NC)c(-c2ccc(C(C)(C)C)cc2)n(C)c1C`, the result was inactive.

`CNC(=O)OCc1c(COC(=O)NC)c(-c2ccc([N+](=O)[O-])cc2)n(C)c1C`: the result was inactive.

In another data set the test system is Escherichia coli. In words: Antimicrobial activity against Escherichia coli ATCC 25922 at 1 mg after 24 hrs by disk sensitivity assay. Type of data set: functional, organism-based.
Settings: not given
The method, boiled down: as §1
As to `CNC(=O)OCc1c(COC(=O)NC)c(-c2ccc(C(C)(C)C)cc2)n(C)c1C`, the outcome was inactive.

As for `CNC(=O)OCc1c(COC(=O)NC)c(-c2ccc([N+](=O)[O-])cc2)n(C)c1C`, the result was inactive.

A further data set deals with Proteus vulgaris. Briefly: Antimicrobial activity against Proteus vulgaris ATCC 6380 at 1 mg after 24 hrs by disk sensitivity assay. Type of data set: functional, organism-based.
Settings: not given
The method, boiled down: as §1
Turning to `CNC(=O)OCc1c(COC(=O)NC)c(-c2ccc(C(C)(C)C)cc2)n(C)c1C`, the outcome was inactive.

As to `CNC(=O)OCc1c(COC(=O)NC)c(-c2ccc([N+](=O)[O-])cc2)n(C)c1C`, the result was inactive.

The subject of another data set is Mus musculus. Briefly: Toxicity in mouse P388 cells allografted CD2F1 mouse assessed as body weight loss at 100 mg/kg, ip of total 9 doses starting 24 hrs post tumor inoculation measured on day 5 of inoculation relative to control. Type of data set: organism-based. The arrangement: dose 100 mg/kg, route intraperitoneal. The conditions noted are these: in vivo. The method, boiled down:
(§2)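 Male CD2F1 mice inoculated ip with 6×10^6 P388 leukemia cells. Compounds given ip as distilled water–Tween 80 suspension, nine daily doses starting 24 h after inoculation; six mice per dose group. Treated-minus-control body-weight change (T − C) and toxicity-day survivors recorded on day 5 (4 days after first dose).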
On to `CNC(=O)OCc1c(COC(=O)NC)c(-c2ccc(C(C)(C)C)cc2)n(C)c1C`, for which the Activity came to 4.4 g.

For the compound `CNC(=O)OCc1c(COC(=O)NC)c(-c2ccc([N+](=O)[O-])cc2)n(C)c1C`, the Activity is 4.4 g.

The next data set has as its system Mus musculus. In words: Toxicity in mouse P388 cells allografted CD2F1 mouse assessed as body weight loss at 50 mg/kg, ip of total 9 doses starting 24 hrs post tumor inoculation measured on day 5 of inoculation relative to control. Type of data set: organism-based. The arrangement: dose 50 mg/kg, route intraperitoneal. The conditions noted are these: in vivo. The essentials: as §2
Turning to `CNC(=O)OCc1c(COC(=O)NC)c(-c2ccc(C(C)(C)C)cc2)n(C)c1C`, the Activity worked out at 5.1 g.

Consider `CNC(=O)OCc1c(COC(=O)NC)c(-c2ccc([N+](=O)[O-])cc2)n(C)c1C`, for which the Activity is 6.6 g.

Another data set relates to Mus musculus. Briefly: Toxicity in mouse P388 cells allografted CD2F1 mouse assessed as body weight loss at 25 mg/kg, ip of total 9 doses starting 24 hrs post tumor inoculation measured on day 5 of inoculation relative to control. In kind it is organism-based. The arrangement: dose 25 mg/kg, route intraperitoneal. Particulars: in vivo. The essentials: as §2
On to `CNC(=O)OCc1c(COC(=O)NC)c(-c2ccc(C(C)(C)C)cc2)n(C)c1C`, for which the Activity is 4 g.

In the case of `CNC(=O)OCc1c(COC(=O)NC)c(-c2ccc([N+](=O)[O-])cc2)n(C)c1C`, the Activity came out at 5.5 g.

The next data set has as its system Mus musculus. In words: Toxicity in mouse P388 cells allografted CD2F1 mouse assessed as body weight loss at 12.5 mg/kg, ip of total 9 doses starting 24 hrs post tumor inoculation measured on day 5 of inoculation relative to control. Type of data set: organism-based. More on the design: dose 12.5 mg/kg, route intraperitoneal. Particulars: in vivo. The essentials: as §2
Regarding `CNC(=O)OCc1c(COC(=O)NC)c(-c2ccc(C(C)(C)C)cc2)n(C)c1C`, the Activity was 3.8 g.

As to `CNC(=O)OCc1c(COC(=O)NC)c(-c2ccc([N+](=O)[O-])cc2)n(C)c1C`, the Activity worked out at 4.1 g.

The next data set relates to Mus musculus. In words: Toxicity in mouse P388 cells allografted CD2F1 mouse assessed as body weight loss at 6.25 mg/kg, ip of total 9 doses starting 24 hrs post tumor inoculation measured on day 5 of inoculation relative to control. More on the design: dose 6.25 mg/kg, route intraperitoneal. Particulars: in vivo. In kind it is organism-based. The essentials: as §2
`CNC(=O)OCc1c(COC(=O)NC)c(-c2ccc(C(C)(C)C)cc2)n(C)c1C`: the Activity worked out at 2 g.

`CNC(=O)OCc1c(COC(=O)NC)c(-c2ccc([N+](=O)[O-])cc2)n(C)c1C`: the Activity was determined as 2.9 g.

For the next data set, the system named is Mus musculus. Briefly: Toxicity in mouse P388 cells allografted CD2F1 mouse assessed as mouse survival at 25 mg/kg, ip of total 9 doses starting 24 hrs post tumor inoculation measured on day 5 of inoculation relative to control. In kind it is organism-based. The arrangement: dose 25 mg/kg, route intraperitoneal. The conditions noted are these: in vivo. The essentials: (§3)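 Male CD2F1 mice bearing ip P388 leukemia (6×10^6 cells) were dosed ip with nine daily doses in distilled water–Tween 80 suspension, starting 24 h after inoculation. Survivors per group of 6 were counted on day 5, i.e. 4 days after the first dose. Body-weight change of treated minus control mice was also recorded.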
For the compound `CNC(=O)OCc1c(COC(=O)NC)c(-c2ccc(C(C)(C)C)cc2)n(C)c1C`, the Activity result was “Non-toxic”.

`CNC(=O)OCc1c(COC(=O)NC)c(-c2ccc([N+](=O)[O-])cc2)n(C)c1C`: the Activity entry is recorded as “Non-toxic”.

The next data set relates to Mus musculus. In words: Toxicity in mouse P388 cells allografted CD2F1 mouse assessed as mouse survival at 12.5 mg/kg, ip of total 9 doses starting 24 hrs post tumor inoculation measured on day 5 of inoculation relative to control. In kind it is organism-based. More on the design: dose 12.5 mg/kg, route intraperitoneal. Particulars: in vivo. The method, boiled down:
as §3
Take `CNC(=O)OCc1c(COC(=O)NC)c(-c2ccc(C(C)(C)C)cc2)n(C)c1C`: the Activity result is given as “Non-toxic”.

Take `CNC(=O)OCc1c(COC(=O)NC)c(-c2ccc([N+](=O)[O-])cc2)n(C)c1C`: the Activity result is reported as “Non-toxic”.

For the next data set, the system named is Mus musculus. Briefly: Toxicity in mouse P388 cells allografted CD2F1 mouse assessed as mouse survival at 6.25 mg/kg, ip of total 9 doses starting 24 hrs post tumor inoculation measured on day 5 of inoculation relative to control. In kind it is organism-based. More on the design: dose 6.25 mg/kg, route intraperitoneal. Particulars: in vivo. The method, boiled down: as §3
As for `CNC(=O)OCc1c(COC(=O)NC)c(-c2ccc(C(C)(C)C)cc2)n(C)c1C`, the Activity entry is “Non-toxic”.

For the compound `CNC(=O)OCc1c(COC(=O)NC)c(-c2ccc([N+](=O)[O-])cc2)n(C)c1C`, the Activity result is “Non-toxic”.

For a further data set, the system named is Enterobacter cloacae. Briefly: Antimicrobial activity against Enterobacter cloacae ATCC 23355 at 1 mg after 24 hrs by disk sensitivity assay. Type of data set: functional, organism-based.
Settings: not given
The method, boiled down: as §1
Turning to `CNC(=O)OCc1c(COC(=O)NC)c(-c2ccc(C(C)(C)C)cc2)n(C)c1C`, the outcome was inactive.

With `CNC(=O)OCc1c(COC(=O)NC)c(-c2ccc([N+](=O)[O-])cc2)n(C)c1C`, the result was inactive.

The next data set deals with Klebsiella pneumoniae. Briefly: Antimicrobial activity against Klebsiella pneumoniae ATCC 23357 at 1 mg after 24 hrs by disk sensitivity assay. Type of data set: functional, organism-based.
Settings: not given
The essentials: as §1
In the case of `CNC(=O)OCc1c(COC(=O)NC)c(-c2ccc(C(C)(C)C)cc2)n(C)c1C`, the result was inactive.

Regarding `CNC(=O)OCc1c(COC(=O)NC)c(-c2ccc([N+](=O)[O-])cc2)n(C)c1C`, the outcome was inactive.

The subject of a further data set is Staphylococcus aureus. In words: Antimicrobial activity against Staphylococcus aureus ATCC 25923 at 1 mg after 24 hrs by disk sensitivity assay. In kind it is functional, organism-based.
Settings: not given
The method, boiled down:
as §1
For `CNC(=O)OCc1c(COC(=O)NC)c(-c2ccc(C(C)(C)C)cc2)n(C)c1C`, the result was inactive.

As for `CNC(=O)OCc1c(COC(=O)NC)c(-c2ccc([N+](=O)[O-])cc2)n(C)c1C`, the result was inactive.

In a further data set the test system is P388. Briefly: Antitumor activity against mouse P388 cells allografted in CD2F1 mouse assessed as increase in mouse survival at 50 mg/kg, ip of total 9 doses starting 24 hrs post tumor inoculation measured on day 5 of inoculation relative to control. The conditions noted are these: route intraperitoneal. Type of data set: functional. The essentials: (§4)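 Male CD2F1 mice inoculated ip with 6×10^6 P388 leukemia cells. Dosing was ip as a suspension in distilled water–Tween 80, nine daily doses starting 24 h after inoculation. Activity was read as median survival time of treated vs control mice (% T/C); % T/C ≥ 120 was considered significant. Groups were 6 mice.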
By T/C is commonly meant the result in the treated group divided by that in the control group, in per cent. For the compound `CNC(=O)OCc1c(COC(=O)NC)c(-c2ccc(C(C)(C)C)cc2)n(C)c1C`, the T/C was 97%.

Take `CNC(=O)OCc1c(COC(=O)NC)c(-c2ccc([N+](=O)[O-])cc2)n(C)c1C`: the T/C was less than 90%.

The test system of the next data set is P388. In words: Antitumor activity against mouse P388 cells allografted in CD2F1 mouse assessed as increase in mouse survival at 25 mg/kg, ip of total 9 doses starting 24 hrs post tumor inoculation measured on day 5 of inoculation relative to control. Type of data set: functional. The conditions noted are these: route intraperitoneal. The essentials: as §4
`CNC(=O)OCc1c(COC(=O)NC)c(-c2ccc(C(C)(C)C)cc2)n(C)c1C`: the T/C turned out to be 158%.

Consider `CNC(=O)OCc1c(COC(=O)NC)c(-c2ccc([N+](=O)[O-])cc2)n(C)c1C`, for which the T/C is reported as less than 90%.

The next data set deals with P388. In words: Antitumor activity against mouse P388 cells allografted in CD2F1 mouse assessed as increase in mouse survival at 12.5 mg/kg, ip of total 9 doses starting 24 hrs post tumor inoculation measured on day 5 of inoculation relative to control. Particulars: route intraperitoneal. Type of data set: functional. The method, boiled down: as §4
Take `CNC(=O)OCc1c(COC(=O)NC)c(-c2ccc(C(C)(C)C)cc2)n(C)c1C`: the T/C stood at 155%.

In the case of `CNC(=O)OCc1c(COC(=O)NC)c(-c2ccc([N+](=O)[O-])cc2)n(C)c1C`, the T/C is reported as 169%.

Another data set concerns P388. In words: Antitumor activity against mouse P388 cells allografted in CD2F1 mouse assessed as increase in mouse survival at 6.25 mg/kg, ip of total 9 doses starting 24 hrs post tumor inoculation measured on day 5 of inoculation relative to control. Type of data set: functional. Particulars: route intraperitoneal. The essentials:
as §4
As to `CNC(=O)OCc1c(COC(=O)NC)c(-c2ccc(C(C)(C)C)cc2)n(C)c1C`, the T/C was 152%.

`CNC(=O)OCc1c(COC(=O)NC)c(-c2ccc([N+](=O)[O-])cc2)n(C)c1C`: the T/C was 153%.
